From ChEMBL document CHEMBL1135248, “Synthesis and evaluation of pseudopeptide analogues of a specific CXCR4 inhibitor, T140: the insertion of an (E)-alkene dipeptide isostere into the betaII'-turn moiety” (Bioorg Med Chem Lett, 2002)

How the values were obtained:
[1] = biological target: T1, C-X-C chemokine receptor type 4 (Homo sapiens, UniProt P61073); test: (§1) Inhibitory activity based on the inhibition of [Ca2+] mobilization induced by human SDF-1alpha stimulation through C-X-C chemokine receptor type 4
Outline: (§2)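 CHO cells transfected with CXCR4 were loaded with Fura-2-AM for 1–2 h and then pretreated with analogue. Recombinant human SDF-1α was added 3 min later. [Ca2+]i rise was measured spectrofluorometrically by a modified Fura-2 method, and IC50 was derived from inhibition of mobilization. Values are the mean of two experiments.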

[2] = biological target: T1, C-X-C chemokine receptor type 4; test: as §1; outline: as §2; remark: listed apart in the source

T1 sequence (P61073 whole entry): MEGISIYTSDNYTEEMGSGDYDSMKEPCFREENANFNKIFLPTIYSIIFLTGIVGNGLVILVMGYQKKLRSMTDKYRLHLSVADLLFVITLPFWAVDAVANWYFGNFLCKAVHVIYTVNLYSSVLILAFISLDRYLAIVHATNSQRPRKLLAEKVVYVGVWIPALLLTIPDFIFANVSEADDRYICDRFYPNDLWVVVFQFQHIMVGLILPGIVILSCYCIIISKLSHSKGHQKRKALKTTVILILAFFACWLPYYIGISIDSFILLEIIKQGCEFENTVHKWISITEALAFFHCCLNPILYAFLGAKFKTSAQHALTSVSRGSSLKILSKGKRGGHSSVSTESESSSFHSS

Q: How did the IC50 [1] turn out when `C[C@H]1/C=C\[C@@H](CCCCN)NC(=O)[C@H](CCCCN)NC(=O)[C@H](CCCNC(=N)N)NC(=O)[C@H](Cc2ccc(O)cc2)NC(=O)[C@@H](NC(=O)[C@H](Cc2c[nH]c3ccccc23)NC(=O)[C@H](CCCNC(=N)N)NC(=O)[C@@H](N)CCCN=C(N)N)CSSC[C@@H](C(=O)N[C@@H](CCCNC(=N)N)C(=O)O)NC(=O)[C@H](CCCNC(N)=O)NC(=O)[C@H](CCCNC(=N)N)NC(=O)[C@H](Cc2ccc(O)cc2)NC1=O` was run?
A: 27 nM

Q: What about the IC50 [2] of the same compound?
A: 30 nM
